Experiment: Toxicity liver stage against HepG2, at 10uM
Format: cell-based
Design: test concentration 10 uM, cell line HepG2-A16-CD81EGFP
Settings: human, HepG2-A16-CD81EGFP cells; read-out: INHIBITION
Method in brief: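 Uninfected HepG2-A16-CD81EGFP cells, 3 × 10^3 per well, 1536-well, plated on prespotted compound at 10 μM final, parasite-free screening media added to match infected plates; puromycin 10 μM positive, DMSO 0.5% negative; run in parallel with 48 h PbLuc assay at 37 °C, 5% CO2; viability by CellTiter-Glo luminescence, normalized to controls.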

SMILES	cytotoxicity at 10 µM [%]
CC(C)(C)n1cc(C(=O)NCCN2CCOCC2)c2cccnc21	2.14
O=C(O)CN(C(=O)c1ccccc1)[C@H]1C[C@H]2CCOC[C@H]2C1	-1.03
COCC(=O)NCC1CCN(Cc2ccsc2)CC1	-3.88
O=S(=O)(c1ccccc1Cl)N1CCC2(CC1)OCCS2	-4.84
CC1(C)OCC2(CO1)CN(C(=O)c1cccc3ccccc13)C2	-7.81
COC(=O)N1CCc2ccccc2C1C(=O)NCC(F)(F)F (stereo not given)	-2.96
O=C1CCSCC(C(=O)N2CCC3(CC2)OCCO3)N1 (stereo not given)	0.595
Cn1nc(CNC(=O)c2ccc(OC(F)(F)F)cc2)c2c1CCOC2	7.03
Cc1ccccc1NC(=O)N1CC[C@@H]2CN(C)S(=O)(=O)[C@@H]2CC1	4
CC(C)NC(=O)N1CCCC2(CCCCN2)C1 (stereo not given)	11.4
Cc1nnc([C@H]2C[C@@H]3CCN(C(=O)C4CCOCC4)C[C@H]3O2)[nH]1	16.5
COc1ccc(CC(=O)N2CC[C@@H]3NC(=O)CC[C@@H]32)cc1	-1.89
CCCS(=O)(=O)N1CC[C@H]2O[C@@H](c3nc(C)no3)CC[C@H]21	-2.48
O=C(c1cscn1)N1CCn2cnc(COCC3CC3)c2C1	-4.6
CNC(=O)[C@@]12CCCN(c3ncccn3)[C@@H]1CN(c1ncc(C)cn1)C2	3.97
O=C(Cn1ccc2ccc(Cl)cc21)NCc1ccc(C(=O)O)cc1	7.91
CC(C)n1[nH]c(=O)c2c1NC(=O)CC2c1cccc(Br)c1 (stereo not given)	5.28
COc1ccc2nnc(CCCC(=O)NCc3cccn3C)n2n1	3.85
COc1ccc(C(=O)N2CCCC2c2ccco2)cc1OC (stereo not given)	1.03
O=C(O)c1cc2c(nc1O)CC(c1cccs1)CC2=O (stereo not given)	8.32
O=C(O)c1nnn(-c2ccc(F)c(F)c2)c1-c1ccncc1	3.72
CCc1ccccc1-n1nnc(C(=O)O)c1-c1ccccn1	-6.42

SMILES	cytotoxicity at 10 µM [%]
COCC1CN(Cc2ccc(C)o2)Cc2ncn(CC3CC3)c21 (stereo not given)	-11
O=C1CNc2ncnc(Nc3cnn(Cc4cccc(F)c4)c3)c2N1	4.67
CC(=O)Nc1ncc(S(=O)(=O)Nc2ccc(F)cc2)s1	0.976
CCc1cc(=O)[nH]c(NC2CCN(S(=O)(=O)c3ccccc3)CC2)n1	-5.49
CS(=O)(=O)N[C@@H]1CN(Cc2ccc3ccccc3c2)C[C@H]1O	-2.92
CC(=O)N1CCC(c2cncc(N3CCCC(O)C3)n2)CC1 (stereo not given)	-1.47
Cc1csc(C(Cc2ccsc2)NC(=O)c2cc(=O)n(C)c(=O)n2C)n1 (stereo not given)	-12.3
Cc1ccccc1CC(=O)N1C[C@@H](O)[C@H](N2CCN(C)CC2)C1	-4.29
COCc1ccc(C(=O)N2CC[C@H](O)[C@@H](n3ccnc3)CC2)cc1	-12.1
NC(=O)C1(CCCc2ccccn2)CCCN(c2ncccn2)C1 (stereo not given)	-5.69
Cn1cc(-c2nc(C(=O)N3CCCC3c3cnn(C)c3)cs2)cn1 (stereo not given)	1.85
O=S(=O)(CCOc1ccc(F)cc1)Nc1cnn(CC(F)F)c1	-4.87
CC(C)c1cc(C(=O)N(c2ccc(F)cn2)C2CCOCC2)on1	-9.01
N#Cc1ccc(CS(=O)(=O)NC(=O)c2ccc(C#N)cc2)cc1	5.47
O=C(Nc1ccccc1-c1ccccc1)NC1CCC2(C1)OCCO2 (stereo not given)	8.84
O=C(NCCN1CCCCCC1)c1cccc(Cl)c1Cl	5.8
COc1ccc(Cl)cc1CN(CC(N)=O)C(C)C	1.49
CCOc1cc(F)ccc1NC1CCN(CC(F)(F)F)C1=O (stereo not given)	-0.302
CC(C)(NC(=O)c1cnc(C(C)(C)C)s1)C(N)=O	-4.04
Cc1ccc(C(=O)N(C)CC(=O)N2CCCC2)c(C)c1	-0.705
O=C(CCc1nnc(-c2ccsc2)o1)NCC1CCN(C2CC2)C1 (stereo not given)	-1.73
Cc1csc(CCNC(=O)N2CCC(n3cccc3)CC2)n1	3.98

SMILES	cytotoxicity at 10 µM [%]
O=C(NCC(=O)N1CCCC1Cc1cccc(F)c1)c1ccccn1 (stereo not given)	-8.51
CN(C)CC1CN(CC(=O)N2CCc3ccccc32)CCO1 (stereo not given)	-1.61
CCC(O)CN1CCN(C(=O)C2(c3ccc(C)c(OC)c3)CC2)CC1 (stereo not given)	3.83
N#Cc1ccc(C(=O)N(C2CC2)C2CC(=O)NC2=O)cc1 (stereo not given)	-4.64
O=C(NCCNc1cnccn1)N1CC=C(c2ccc(O)cc2)CC1	18.6
O=C(NCCNS(=O)(=O)c1cc(F)cc(F)c1)c1ccoc1	-1.33
COc1ccc(C(CO)NC(=O)Nc2cccc(C(C)=O)c2)cc1 (stereo not given)	3.43
Cc1nc2n(n1)CC(Nc1nc(-c3ccccc3)no1)CC2 (stereo not given)	0.658
Cc1ccc(S(=O)(=O)N(C)CC(N)=O)c(Cl)c1	5.79
COCCn1ccc2cc(NC(=O)N(C)C(C)CSC)ccc21 (stereo not given)	0.08
O=C(Nc1ccccc1OCC(F)F)N[C@@H]1C=C[C@H](CO)C1	-7.14
CS(=O)(=O)NCC1CCCN(C(=O)c2ccc3c(c2)CCC3)C1 (stereo not given)	-5.52
Cc1nn(C)c(C)c1NC(=O)CNc1ccc(F)c(C(F)(F)F)c1	0.0371
CNC(=O)c1ccc(NC(=O)NC(C)c2cc(C)oc2C)cc1 (stereo not given)	-12.8
CCC(NC(=O)c1cccc2[nH]ccc12)C(=O)N1CCOCC1 (stereo not given)	-4.1
FC(F)(F)c1ccnc(N2CCCCCC2)c1	3.02
COc1ccc(CC(=O)N(C)c2cccnc2N(C)C)c(Cl)c1	5.71
COCC(C)NC(=O)CN1CCC(CO)CC1 (stereo not given)	-6.16
COc1ccc(CCN2CC(n3nc(C)cc3C)C2)cc1	-9.12
CN(Cc1nnc(C2CC2)n1C)S(=O)(=O)c1ccc(F)c(C#N)c1	18.4
Cc1ccc(C(=O)Nc2ccc(N3CCCC3)cn2)cc1F	47.4
OC(CN1CCCCc2ccccc21)Cn1cccn1 (stereo not given)	5.55

SMILES	cytotoxicity at 10 µM [%]
CC(C)OCCN(Cc1cccc(O)c1)C1CCC(O)CC1 (stereo not given)	5.81
Cc1ccc(C(C)NC(=O)Nc2ccccc2CN2CCOCC2)o1 (stereo not given)	3.25
CCOC(=O)NC(CNC(=O)CCc1ccccn1)CC(C)C (stereo not given)	-4.61
Cc1ccc(-n2nnc(CC(=O)N3CCSCC3)c2C)cc1	-13.1
Cc1oc(-c2ccsc2)nc1CC(=O)NCCS(C)(=O)=O	-8.6
CC(C)Cc1noc(CN2CCN(C(=O)c3ccco3)CC2)n1	-5.39
CNS(=O)(=O)c1cc(C(=O)NC2CCOc3ccccc32)cc(C)c1C (stereo not given)	6.82
COC(=O)CCCn1ccnc1-c1ccccc1	-4.65
CCc1cc(N2CCN(C(C)=O)CC2)n2nc(C)c(C)c2n1	3.96
CC(C)C[C@@H](CO)n1cc(-c2cnc(-c3ccco3)nc2)nn1	-0.662
c1ccc(CN2CCC(CCNc3ncnc4c3CCNCC4)C2)cc1 (stereo not given)	-0.16
O=C(O)[C@@H]1CN(C(=O)CN2CCCCCC2)C[C@H]1c1ccccc1	4.97
CC(C)CCN(C)Cc1ccccc1-c1nc(C(C)C)cc(=O)[nH]1	5.46
C[C@H](c1ccc(F)cc1)n1c(C2CCC2)n[nH]c1=O	-5.95
C[C@@H]1CN(C(=O)c2ccncc2)CC[C@@]1(O)C1CCOCC1	0.301
Cc1ccc2nc(C3CCCN3Cc3scnc3C)[nH]c2c1 (stereo not given)	8.2
Cc1ccc(NC(=O)c2cc3c(=O)n(C)c(=O)n(C)c3nc2C)cc1Cl	-7.15
NC(=O)c1c[nH]nc1NC(=O)c1ccc(Cl)cc1	3.19
O=C(NC[C@]1(O)CN(Cc2ccccc2F)C[C@H]1O)c1ccccn1	1.15
CCc1nccn1C1CCCN(C(=O)c2ccc3nnc(C)n3c2)C1 (stereo not given)	-8.95
COc1cc(CCC(=O)NC2CCCN(C)C2)ccc1OCC(F)(F)F (stereo not given)	-4.54
Cc1cnn(CC2CN(Cc3csc(C4CCCC4)n3)CCO2)c1 (stereo not given)	-5.47

SMILES	cytotoxicity at 10 µM [%]
O=C(Cn1nc(-c2ccc(F)cc2)oc1=O)NCc1ccncc1	-9.21
CCC(O)CN1CCN(C(=O)Cc2ccc(OC)cc2OC)CC1 (stereo not given)	-23.8
CCc1nccn1C1CCCN(C(=O)CCCc2ccccn2)C1 (stereo not given)	-18.7
CSCCC(=O)N1CCCC(n2ccnc2)C1 (stereo not given)	-6.28
CCN(Cc1ccc2c(c1)OCCO2)C(=O)NCc1csc(C)n1	-5.16
Cc1noc(C2CCCN(C(=O)c3ccc(Cl)cc3F)C2)n1 (stereo not given)	-25.3
CC(=O)N1CCCC1C(=O)NCCOc1cc(C)cc(C)c1 (stereo not given)	-10.5
CC(=O)N(Cc1noc(C)n1)C1CCN(Cc2cc(C)on2)C1 (stereo not given)	4.38
Cc1ccc(CNCC(C)Oc2ccccn2)cc1 (stereo not given)	5.4
Cc1ccc(N2CCC3(CCN(C(=O)c4ccnnc4)CC3)CC2)nn1	3.94
Cn1cc(CN2CCCC3(COCCN(Cc4c[nH]nn4)C3)C2)cn1 (stereo not given)	-0.501
COc1cc(N2C[C@@H]3COC[C@]3(COc3ccccn3)C2)ncn1	1.35
Cc1cccc(NC(=O)N2CCCn3cnc(CN(C)C(C)C)c3C2)c1	8.18
Cc1cc(CN2CC[C@H]3[C@H]2CCN3C)oc1C	-0.655
O=c1[nH]c2ncccc2n1C1CCNCC1	11.5
N#Cc1ccc(N2CCC3(CC2)COCCN3Cc2cccnc2)cc1	-1.77
O=C1COC2(CCN(c3ncccn3)CC2)CN1Cc1ccccn1	2.4
Cn1nnc2c1CCN(C(=O)C1CC1)C2COCCN1CCCC1 (stereo not given)	8.33
Cn1cccc1C(=O)N1CCn2nnc(COc3cccnc3)c2C1	-69.7
Cc1cnc(C(=O)N2C[C@H]3CN(Cc4cccnc4)C[C@H]3C2)cn1	2.4
Cc1ccc(CN2CCC3(CCC3NC(=O)c3ccn(C)c3)CC2)s1 (stereo not given)	-151
O=C(c1cnccn1)N1C[C@H]2CC[C@@H](C1)N(S(=O)(=O)c1cccnc1)C2	-2.03
